Assays:
Hepatitis C virus [1] = test: Antiviral activity against HCV infected in human HuH7 cells by subgenomic replication assay in presence of 10% fetal calf serum; assay type: functional, organism-based, Hepacivirus hominis; conditions: Huh-7
Outline: (§1)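 HCV replicon replication assay in Huh-7 cells; EC50 is the concentration giving 50% inhibition of replication. Run with 10% fetal calf serum (low serum) or 50% normal human serum (to gauge protein binding). Mean of at least three independent experiments.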

Hepatitis C virus [2] = test: Antiviral activity against HCV infected in human HuH7 cells by subgenomic replication assay in presence of 50% normal human serum; assay type: functional, organism-based, Hepacivirus hominis, Huh-7; outline: as §1
Hepatitis C virus [3] = test: Inhibition of HCV genotype 1b NS3/4A protease; set-up: species or system Hepatitis C virus subtype 1b
Outline: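 Full-length HCV NS3/4A protease; inhibition reported as Ki. Mean of at least three independent experiments.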

Compound	EC50 (Hepatitis C virus [1]) [nM]	EC50 (Hepatitis C virus [2]; Hepatitis C virus, Huh-7) [nM]	Ki (Hepatitis C virus [3]) [nM]	EC50 (Hepatitis C virus [2]; huh-7) [nM]
C=CC1CC1(NC(=O)[C@@H]1C[C@@H]2CN1C(=O)[C@H](C(C)(C)C)NC(=O)OCC(C)(C)CCCCc1cccc3c1CN(C3)C(=O)O2)P(=O)(O)O (mixture of isomers)	–	–	16	–
C=CC1CC1(NC(=O)[C@@H]1C[C@@H]2CN1C(=O)[C@H](C(C)(C)C)NC(=O)OCC(C)(C)CCCCc1cccc3c1CN(C3)C(=O)O2)P(=O)(OCC)OCC (stereo in doubt)	–	–	2900	20000
C=C[C@H]1C[C@]1(NC(=O)[C@@H]1C[C@@H]2CN1C(=O)[C@H](C(C)(C)C)NC(=O)OCC(C)(C)CCCCc1cccc3c1CN(C3)C(=O)O2)C(=O)O	–	–	2800	–

Second part, led by results:

EC50 (Hepatitis C virus [1]) [nM]	Compound	EC50 (Hepatitis C virus [2]; Hepatitis C virus, Huh-7) [nM]	Ki (Hepatitis C virus [3]) [nM]	EC50 (Hepatitis C virus [2]; huh-7) [nM]
660	C=CC1CC1(NC(=O)[C@@H]1C[C@@H]2CN1C(=O)[C@H](C(C)(C)C)NC(=O)OCC(C)(C)CCCCc1cccc3c1CN(C3)C(=O)O2)P(=O)(O)OCC (mixture of isomers)	2400	70	–
500	C=CC1CC1(NC(=O)[C@@H]1C[C@@H]2CN1C(=O)[C@H](C(C)(C)C)NC(=O)OCC(C)(C)CCCCc1cccc3c1CN(C3)C(=O)O2)P(C)(=O)O (mixture of isomers)	250	2	–
20000	C=CC1CC1(NC(=O)[C@@H]1C[C@@H]2CN1C(=O)[C@H](C(C)(C)C)NC(=O)OCC(C)(C)CCCCc1cccc3c1CN(C3)C(=O)O2)P(=O)(OCC)OCC (single isomer, unassigned)	15000	–	–
